Data on 9 compounds can be found in ChEMBL document CHEMBL1126875, “Synthesis and LTB4 receptor antagonist activities of the naturally occurring LTB4 receptor antagonist Leucettamine A and related analogues” (J Med Chem, 1993).

The term Ki denotes the dissociation constant of the complex between target and ligand, obtained from inhibition or displacement. Higher therefore signals a looser hold on the target. For orientation: IC50 means the concentration that inhibits the measured activity by half.

Where only a bound is given, the exact number is not on record here.

Experiment [1] deals with T1, Leukotriene B4 receptor 1 (Homo sapiens, UniProt Q15722). As to the kind of experiment: Binding affinity against Leukotriene B4 receptor on intact differentiated U-937 cells in competitive binding assay with [3H]LTB4. The experiment is classed as cell-based. The procedure, abridged: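 Differentiated U-937 cells (1.3% DMSO, 3–4 days), washed; 10⁶ intact cells incubated in HBSS with 0.1% ovalbumin and 0.2 nM [³H]LTB₄, 20 min at 0 °C. Nonspecific binding defined with 1 μM unlabeled LTB₄. Filtration then scintillation counting. IC₅₀ converted to Ki by Cheng–Prusoff.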
T1 sequence (Q15722 whole entry): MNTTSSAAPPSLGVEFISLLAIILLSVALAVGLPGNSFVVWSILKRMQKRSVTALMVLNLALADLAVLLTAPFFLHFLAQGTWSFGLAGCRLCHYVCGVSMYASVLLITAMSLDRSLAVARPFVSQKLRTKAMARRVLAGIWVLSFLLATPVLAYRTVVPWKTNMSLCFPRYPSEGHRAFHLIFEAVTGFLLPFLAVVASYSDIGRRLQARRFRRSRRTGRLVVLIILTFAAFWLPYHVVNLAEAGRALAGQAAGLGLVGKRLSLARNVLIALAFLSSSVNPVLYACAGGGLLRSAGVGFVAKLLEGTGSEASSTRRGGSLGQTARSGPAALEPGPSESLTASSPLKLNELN

Experiment [2] concerns U-937. As to the kind of experiment: Inhibition of [3H]LTB4 binding in whole cells. The conditions noted are these: Homo sapiens.
The subject of experiment [3] is U-937. Briefly: Inhibition of [3H]LTB4 binding in whole cells (U-937). The conditions noted are these: Homo sapiens.
The target in experiment [4] is T1, Leukotriene B4 receptor 1. As to the kind of experiment: Binding affinity against Leukotriene B4 receptor on U-937 cell membrane preparations in competitive binding assay with [3H]LTB4.

In experiment [1], `Cn1c(N)nc(Cc2ccccc2)c1Cc1ccccc1` displayed an inhibition constant (Ki) of 19 µM. Besides, in the experiment with U-937 [2], the 50% inhibitory concentration (IC50) was determined as 30 µM.
Taken in the same sequence, the figures for `Cn1c(N)nc(Cc2ccc(CCCCO)cc2)c1Cc1ccccc1` were 2.4 µM and 3.8 µM.
As for `Cn1cc(Cc2ccccc2)nc1N`, the IC50 in the experiment with U-937 [2] is greater than 100 µM.
As for `CCCCCCn1c(N)nc(Cc2ccccc2)c1Cc1ccccc1`, the IC50 in the experiment on U-937 [3] was greater than 100 µM.
Compound `COc1cccc(Cc2nc(N)n(C)c2Cc2ccccc2)c1` came in with a Ki in experiment [1] of 27 µM. This compound came in with an IC50 in the experiment on U-937 [2] of 40 µM.
Taken in the same sequence, the figures for `Nc1nc(Cc2ccccc2)c(Cc2ccccc2)[nH]1` were 9 µM and 13 µM.
The compound `Cc1[nH]c(N)nc1Cc1ccccc1` had a 50% inhibitory concentration (IC50) in the experiment with U-937 [2] greater than 100 µM.
In experiment [4], `COc1ccc(/C=C/CCCCOc2ccc(C(=O)c3cccc(C(=O)O)c3)cc2CCC(=O)O)cc1` yielded an inhibition constant Ki of 0.36 µM.
In experiment [1], `Cn1c(N)nc(Cc2ccc3c(c2)OCO3)c1Cc1ccc2c(c1)OCO2` [LEUCETTAMINE A] registered an inhibition constant (Ki) of 3.5 µM. The IC50 in the experiment with U-937 [2] was 5.2 µM.
